Values joined by “and” are separate entries in the source; they are usually repeats but may differ in a detail not shown here. Identical values can stand only once. The campaign covered roughly 2,500 compounds. About 1,200 (48%) were called active. The set was probably picked from earlier hits. The list shows a part of the results. Values without a mark were called inactive.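 Rule for the calls: active = mean activation above the low control average plus 3 SD, as set in the primary screen (cut at about 12% in these data); inactive = the rest.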

For the experiment, the target named is Troponin I, cardiac muscle (Homo sapiens) + Troponin T, cardiac muscle (Homo sapiens) + Troponin C, slow skeletal and cardiac muscles (Homo sapiens) (UniProt P19429+P45379+P63316). As to the kind of experiment: calcium sensitizers of cardiac thin filaments – biochemical, IANBD-TnC fluorescence, triplicate, confirmation (AID 504383).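 Note: 0% = DMSO at 0.472 mM calcium and 100% = DMSO at 2.9 mM calcium.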 The conditions noted are these: IANBD-labeled cardiac RTF, Ca2+ sensitivity fluorescence, at 7.2 µM, hits give high values, tested at EC20 calcium, 0.472 mM. The essentials: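 System: Labelled thin filament complex | Technique: Filament fluorescence intensity | Benchmarks: Low control EC20 calcium, high control EC100 calcium | Timing: 15 min at 25 °C | Compound dosing: One dose, 7.2 µM nominal | Probe or stimulus: Ca2+ 0.472 mM, EC20 level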
Regarding `C=Cn1ccnc1P(=S)(c1nccn1C=C)c1nccn1C=C`, the activation is 23.4% (active).

For the molecule `CN1/C(=C\C=C2C(=O)NC(=O)NC2=O)C(C)(C)c2ccccc21`, the activation is 9.74%.

As to `CN1CCN(Cc2cn(C)c3ccccc23)CC1CCO` (centres undefined), the activation was 40.5% (active).

For the molecule `Cc1cc(Cl)nc(N)n1`, the activation was 96.2% (active).

Take `COC(=O)C1=C(c2cccc(C#N)c2)C[C@@H]2CC[C@H]1N2C(=O)N1CCOCC1`: the activation was 14.3% (active).

For `C#C[C@]1(O)CC[C@H]2[C@@H]3CCC4=Cc5nc6nc7ccccc7n6cc5C[C@]4(C)[C@H]3CC[C@@]21C`, the activation was 6.44%.

With `O=C(O)C1=CC2c3ccccc3C1c1ccccc12`, the activation is 11.7% (active).

Consider `CN1CCC2(CC1)C(C#N)=C(N)NC(S)=C2C#N`, for which the activation was 6.17% and 11.4%.

As for `Nc1c2c(nc3ccccc13)CCN(Cc1ccccc1)C2`, the activation was 87.8% (active).

As for `CCOC(=O)c1cc(CC)sc1/N=C/c1c(O)[nH]c(=S)[nH]c1=O`, the activation was 8.76%.

Regarding `CC1(C)OC(c2ccccc2)=C/C(=C/C=C2C(=O)NC(=O)NC2=O)O1`, the activation was 6.59%.

As to `CC(C)n1c(=O)c(C=Nc2cccc([N+](=O)[O-])c2)c(O)n(CCc2ccccc2)c1=O`, the activation is 19.7% (active).

For the molecule `Nc1ccc2nonc2c1[N+](=O)[O-]`, the activation is 6.77%.

As for `CN1CCN(c2ccc3c(c2)S(=O)(=O)c2ccccc2C3=O)CC1`, the activation is 2.45%.

Turning to `CN(C)P(=O)(CCl)Nc1ccccc1` (centres undefined), the activation is 38.8% (active).

Consider `COc1ccc(N=Nc2c(O)[nH]c(=S)[nH]c2=O)cc1`, for which the activation was 6.09%.

With `O=[N+]([O-])c1ccc(N2CCCC2)c2ncccc12`, the activation was 38.3% (active).

For the molecule `C[C@]12CCC3C(CC[C@H]4C[C@@H](O)[C@H](O)C[C@]34C)C1CC[C@@H]2O` (some centres undefined), the activation is 24.5% (active).

As for `O=c1cc(C(F)(F)F)c2cc3c4c(c2o1)CCCN4CCC3`, the activation is 67.7% (active).

Consider `CCN(CC)C(=O)c1ccc(NC(=O)COc2ccc([N+](=O)[O-])cc2Cl)cc1`, for which the activation was 4.48%.

For `CCC1(C)OC(c2ccccc2)=C/C(=C/C=C2C(=O)NC(=O)NC2=O)O1` (centres undefined), the activation is 32.1% (active).

On to `CC(C)c1ccc(N2C(=O)NC(=O)/C(=C/C=C/c3ccco3)C2=O)cc1`, for which the activation is 7.28%.

For the molecule `CCN1C[C@]2(CO)CC[C@H](OC)[C@@]34C5C[C@H]6[C@H](OC)C5[C@](O)(C[C@H]6OC)[C@@H](C(OC)C23)[C@@H]14` (some centres undefined), the activation was 15.5% (active).

For `O=C1NC(=S)SC1=Cc1ccc(N(CCCl)CCCl)cc1`, the activation was 0.25%.

For the molecule `CCOP(=O)(Cc1cc(C#N)oc1C)OCC`, the activation is 7.87%.

Regarding `CCOC(=O)c1ccccc1C(=O)OCC`, the activation is 4170% (active).

`CCOCCCn1c(N)c(C(=O)Nc2sc3c(c2C(=O)OC)CCCC3)c2nc3ccccc3nc21`: the activation was 12.7% (active).

`COC(=O)[C@H]1C[C@@H]1[C@H](NP(=O)(c1ccccc1)c1ccccc1)c1ccccc1`: the activation is -0.05%.

For the molecule `CCOC(=O)C1CCCN(c2ccc([N+](=O)[O-])c3nonc23)C1` (centres undefined), the activation was 16.5% [scaled from EC20 to saturating calcium] (active).

On to `O=[N+]([O-])c1ccc(N2CCCCCC2)c2nonc12`, for which the activation was 31.9% (active).

For `CC(C)C[C@H]1C(=O)N2CCC[C@H]2[C@]2(O)O[C@](NC(=O)[C@@H]3C=C4c5cccc6[nH]cc(c56)C[C@H]4N(C)C3)(C(C)C)C(=O)N12`, the activation was 8.78%.

In the case of `Cc1ccc(C)c(Cn2c(C(=O)O)c(C=O)c3ccccc32)c1`, the activation is 4.27%.

Turning to `C[C@]12CCC(=O)C=C1CC[C@@H]1[C@@H]2CC[C@]2(C)C(=O)CC[C@@H]12`, the activation is -0.04%.

As for `Cc1cc2c(C(F)(F)F)cc(=O)oc2c2c1NCCC2`, the activation was 79.4% (active).

The record behind these values is PubChem BioAssay AID504383 (The Scripps Research Institute Molecular Screening Center, 2011).
